Type in all cases: functional
Assay [1] deals with Candida tropicalis. Description: Antifungal activity against Candida tropicalis GC 3080. In short, it runs like this: (§1)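 Yeast MIC by broth microdilution in RPMI-1640. Agent at final 0.03-128 µg/mL, yeast inoculum 0.5-2.5 × 10^3 cfu/mL. MIC read after 48 h incubation at 30 °C.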
A further assay relates to Clavispora lusitaniae. Description: Antifungal activity against Candida lusitaniae GC 3068. Put shortly: as §1
The subject of assay [2] is Candida parapsilosis. The assay is described as follows: Antifungal activity against Candida parapsilosis GC 3075. To be noted: Lodderomyces parapsilosis. In short, it runs like this:
as §1

For assay [3], the system named is Candida tropicalis. Description: Antifungal activity against Candida tropicalis GC 3081. In short, it runs like this:
as §1

Another assay concerns Kluyveromyces marxianus. The assay is described as follows: Antifungal activity against Candida pseudotropicalis GC 3070. Put shortly:
as §1

The test system of assay [4] is Candida albicans. The assay is described as follows: Antifungal activity against Candida albicans GC 3064. Put shortly: as §1
In assay [5] the test system is Candida parapsilosis. Description: Antifungal activity against Candida parapsilosis GC 3074. To be noted: Lodderomyces parapsilosis. Put shortly: as §1
The next assay deals with Aspergillus fumigatus. The assay is described as follows: Antifungal activity against Aspergillus fumigatus GC 3092.
For the next assay, the system named is Diutina rugosa. The assay is described as follows: Antifungal activity against Candida rugosa GC 3077. Put shortly:
as §1

For another assay, the system named is Pichia kudriavzevii. The assay is described as follows: Antifungal activity against Candida Krussii GC 3067. Put shortly:
as §1

Assay [6] relates to Candida parapsilosis. The assay is described as follows: Antifungal activity against Candida parapsilosis GC 3076. The following applies: Lodderomyces parapsilosis. In short, it runs like this:
as §1

Assay [7] has as its system Candida albicans. The assay is described as follows: Antifungal activity against Candida albicans GC 3065. In short, it runs like this: as §1
A further assay has as its system Aspergillus niger. The assay is described as follows: Antifungal activity against Aspergillus niger GC 3091.
Assay [8] has as its system Candida albicans. The assay is described as follows: Antifungal activity against Candida albicans GC 3066. Put shortly:
as §1

≈ marks a conversion by molar mass, not a printed value. A value given as a limit tells only on which side of the number the result lay.

As usually defined, the MIC is the smallest concentration in the dilution series that meets the test's criterion for growth inhibition. Low readings indicate inhibition by little substance, high ones a need for much substance. For the molecule `C\C(=C/C=C/C=C/CC/C=C/C(C)C(O)C(C)C(O)/C=C/C=C/C=C/C=C/C=C/C=C/CC(OS(=O)(=O)O)C(C)C(=O)CC(O)CC(O)/C=C/CC(O)CC(O)CC(O)/C=C/CC(O)CC(O)/C=C/CC(O)CC(O)CCCNC(=N)N)C(=O)O` (stereo not given) [CLETHRAMYCIN], the MIC against Candida tropicalis [1] was 16 µg/mL (≈ 13.1 µM); in the assay with Clavispora lusitaniae it was 4 µg/mL (≈ 3.28 µM); in the assay with Candida parapsilosis [2], 16 µg/mL (≈ 13.1 µM); against Candida tropicalis [3] it was 8 µg/mL (≈ 6.57 µM); in the assay on Kluyveromyces marxianus it was 2 µg/mL (≈ 1.64 µM); in the assay with Candida albicans [4], 4 µg/mL (≈ 3.28 µM). Moreover, the MIC was 16 µg/mL (≈ 13.1 µM) with Candida parapsilosis [5]; more than 128 µg/mL in the assay on Aspergillus fumigatus; 4 µg/mL (≈ 3.28 µM) against Diutina rugosa; 2 µg/mL (≈ 1.64 µM) with Pichia kudriavzevii; 16 µg/mL (≈ 13.1 µM) in the assay on Candida parapsilosis [6]; 4 µg/mL (≈ 3.28 µM) in the assay with Candida albicans [7]. The MIC in the assay with Aspergillus niger and against Candida albicans [8] was 4 µg/mL (≈ 3.28 µM) in each case.

As for `C\C(=C/C=C/C=C/CC/C=C/C(C)C(O)C(C)C(O)/C=C/C=C/C=C/C=C/C=C/C=C/CC(O)C(C)C(=O)CC(O)CC(O)/C=C/CC(O)CC(O)CC(O)/C=C/CC(O)CC(O)/C=C/CC(O)CC(O)CCCN)C(=O)O` (stereo not given) [MEDIOMYCIN B], the MIC against Candida tropicalis [1] came out at 2 µg/mL (≈ 1.82 µM); in the assay with Clavispora lusitaniae it was 2 µg/mL (≈ 1.82 µM); against Candida parapsilosis [2], 4 µg/mL (≈ 3.65 µM); with Candida tropicalis [3], 2 µg/mL (≈ 1.82 µM); with Kluyveromyces marxianus, 1 µg/mL (≈ 0.912 µM); against Candida albicans [4], 1 µg/mL (≈ 0.912 µM). The MIC was determined as 2 µg/mL (≈ 1.82 µM) against Candida parapsilosis [5]; 16 µg/mL (≈ 14.6 µM) against Aspergillus fumigatus; 1 µg/mL (≈ 0.912 µM) with Diutina rugosa; 1 µg/mL (≈ 0.912 µM) with Pichia kudriavzevii; 2 µg/mL (≈ 1.82 µM) with Candida parapsilosis [6]; 1 µg/mL (≈ 0.912 µM) in the assay on Candida albicans [7]. Also, the MIC against Aspergillus niger and against Candida albicans [8] was 1 µg/mL (≈ 0.912 µM) throughout.

On to `C[C@@H]1[C@H](O)[C@@H](C)/C=C/C=C/C=C/C=C/C=C/C=C/C=C/[C@H](O[C@@H]2O[C@H](C)[C@@H](O)[C@H](N)[C@@H]2O)C[C@@H]2O[C@](O)(C[C@@H](O)C[C@@H](O)[C@H](O)CC[C@@H](O)C[C@@H](O)CC(=O)O[C@H]1C)C[C@H](O)[C@H]2C(=O)O` [AMPHOTERICIN B], for which the MIC was determined as 0.5 µg/mL (≈ 0.541 µM) against Candida tropicalis [1]; 0.25 µg/mL (≈ 0.271 µM) against Clavispora lusitaniae; 0.5 µg/mL (≈ 0.541 µM) against Candida parapsilosis [2]; 0.5 µg/mL (≈ 0.541 µM) in the assay with Candida tropicalis [3]; 0.25 µg/mL (≈ 0.271 µM) against Kluyveromyces marxianus; 0.5 µg/mL (≈ 0.541 µM) against Candida albicans [4]. Besides, the MIC against Candida parapsilosis [5] was 0.25 µg/mL (≈ 0.271 µM); against Aspergillus fumigatus, 0.25 µg/mL (≈ 0.271 µM); with Diutina rugosa it was 0.5 µg/mL (≈ 0.541 µM); against Pichia kudriavzevii it was 0.5 µg/mL (≈ 0.541 µM); against Candida parapsilosis [6], 0.5 µg/mL (≈ 0.541 µM); in the assay with Candida albicans [7] it was 0.25 µg/mL (≈ 0.271 µM). Moreover, the MIC with Aspergillus niger and against Candida albicans [8] was 0.25 µg/mL (≈ 0.271 µM) each time.

Consider `COC(=O)/C(C)=C/C=C/C=C/CC/C=C/C(C)C(O)C(C)C(O)/C=C/C=C/C=C/C=C/C=C/C=C/CC(OS(=O)(=O)O)C(C)C(=O)CC(O)CC(O)/C=C/CC(O)CC(O)CC(O)/C=C/CC(O)CC(O)/C=C/CC(O)CC(O)CCCN` (stereo not given), for which the MIC against Candida tropicalis [1] is 16 µg/mL (≈ 13.4 µM); against Clavispora lusitaniae, 16 µg/mL (≈ 13.4 µM); against Candida parapsilosis [2], more than 128 µg/mL; in the assay with Candida tropicalis [3], 32 µg/mL (≈ 26.9 µM); in the assay with Kluyveromyces marxianus it was 8 µg/mL (≈ 6.72 µM); against Candida albicans [4] it was 16 µg/mL (≈ 13.4 µM). Also, the MIC is 128 µg/mL (≈ 108 µM) against Candida parapsilosis [5]; more than 128 µg/mL with Aspergillus fumigatus; 8 µg/mL (≈ 6.72 µM) in the assay with Diutina rugosa; 8 µg/mL (≈ 6.72 µM) in the assay on Pichia kudriavzevii; more than 128 µg/mL in the assay on Candida parapsilosis [6]; 16 µg/mL (≈ 13.4 µM) in the assay with Candida albicans [7]. In addition, the values for the MIC against Aspergillus niger and with Candida albicans [8] were more than 128 µg/mL and 32 µg/mL (≈ 26.9 µM), respectively.

For the molecule `C\C(=C/C=C/C=C/CC/C=C/C(C)C(O)C(C)C(O)/C=C/C=C/C=C/C=C/C=C/C=C/CC(OS(=O)(=O)O)C(C)C(=O)CC(O)CC(O)/C=C/CC(O)CC(O)CC(O)/C=C/CC(O)CC(O)/C=C/CC(O)CC(O)CCCN)C(=O)O` (stereo not given) [MEDIOMYCIN A], the MIC against Candida tropicalis [1] was determined as 16 µg/mL (≈ 13.6 µM); with Clavispora lusitaniae, 2 µg/mL (≈ 1.7 µM); in the assay with Candida parapsilosis [2], 16 µg/mL (≈ 13.6 µM); against Candida tropicalis [3] it was 8 µg/mL (≈ 6.8 µM); in the assay with Kluyveromyces marxianus it was 1 µg/mL (≈ 0.85 µM); with Candida albicans [4] it was 2 µg/mL (≈ 1.7 µM). Further, the MIC was 16 µg/mL (≈ 13.6 µM) against Candida parapsilosis [5]; 128 µg/mL (≈ 109 µM) in the assay with Aspergillus fumigatus; 2 µg/mL (≈ 1.7 µM) in the assay on Diutina rugosa; 2 µg/mL (≈ 1.7 µM) with Pichia kudriavzevii; 16 µg/mL (≈ 13.6 µM) in the assay on Candida parapsilosis [6]; 2 µg/mL (≈ 1.7 µM) with Candida albicans [7]. Further, the MIC in the assay with Aspergillus niger worked out at 1 µg/mL (≈ 0.85 µM); in the assay with Candida albicans [8], 4 µg/mL (≈ 3.4 µM).

The record behind these values is ChEMBL document CHEMBL1141461, “Polyene antibiotics from Streptomyces mediocidicus” (2007).
